Molecules are shown by their SMILES. Bounds are passed on as bounds.

Test [1] deals with Hepatitis C virus. Kind of test: Tested for inhibition of HCV RNA replication in a cell-basedassay; No significant inhibition. It is filed as functional, organism-based, Hepacivirus hominis.
Test [2] has as its target T1, RNA-directed RNA polymerase (Hepacivirus hominis, UniProt O39930). Kind of test: Inhibitory potency against NS5B HCV polymerase. The procedure, abridged:
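NS5BΔC55 (C-terminal 55-residue truncation) expressed in E. coli and purified to homogeneity, used at 5 nM in 20 mM Tris/HCl pH 7.5, 0.05% Triton X-100, 2% glycerol, 50 mM NaCl, 1 mM DTT, 5 mM MgCl2. Enzyme preincubated 20 min at 23 °C with poly(rA)/oligo(rU) (20 µg/mL final). Started with 10 µM 3H-UTP, 30 min at 23 °C. Acid-insoluble radioactivity counted. IC50 from three-parameter logistic fit; mean of 2–4 experiments.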

In test [3] the target is T1, RNA-directed RNA polymerase. Kind of test: Ability of compound to displace [3H]-DKA from NS5B HCV polymerase by 50%.
The target is the same in test [4]. Kind of test: Inhibitory potency of compound in presence of Mg2+ ion against NS5B HCV polymerase. The procedure, abridged: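 NS5B with C-terminal 55-residue truncation (ΔC55), expressed in E. coli and purified; 5 nM enzyme in 20 mM Tris/HCl pH 7.5, 0.05% Triton X-100, 2% glycerol, 50 mM NaCl, 1 mM DTT, 5 mM MgCl2. Enzyme preincubated 20 min at 23 °C with poly(rA)/oligo(rU) (20 µg/mL final). Started with 10 µM 3H-UTP, 30 min at 23 °C. Acid-insoluble radioactivity measured; IC50 from three-parameter logistic fit; mean of 2–4 experiments.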

The target is the same in test [5]. Kind of test: Inhibitory potency of compound in presence of Mn2+ ion against NS5B HCV polymerase.

T1 sequence (O39930 whole entry, the tested form may be a part): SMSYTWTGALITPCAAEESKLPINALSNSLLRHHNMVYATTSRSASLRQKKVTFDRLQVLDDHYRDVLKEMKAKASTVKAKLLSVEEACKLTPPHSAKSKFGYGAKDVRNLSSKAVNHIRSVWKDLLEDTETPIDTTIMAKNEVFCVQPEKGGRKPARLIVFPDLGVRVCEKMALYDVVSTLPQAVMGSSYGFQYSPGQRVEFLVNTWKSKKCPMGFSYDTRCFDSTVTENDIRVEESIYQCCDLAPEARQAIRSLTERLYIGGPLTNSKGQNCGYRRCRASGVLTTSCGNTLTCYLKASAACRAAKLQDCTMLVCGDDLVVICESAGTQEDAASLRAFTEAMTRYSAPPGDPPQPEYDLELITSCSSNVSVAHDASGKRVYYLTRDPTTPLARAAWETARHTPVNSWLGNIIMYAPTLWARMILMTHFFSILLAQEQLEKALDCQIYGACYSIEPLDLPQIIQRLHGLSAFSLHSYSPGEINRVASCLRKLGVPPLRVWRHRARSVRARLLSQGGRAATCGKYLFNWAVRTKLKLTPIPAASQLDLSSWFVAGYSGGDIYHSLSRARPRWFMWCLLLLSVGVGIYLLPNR

What is called EC50 is the concentration giving half of the maximal effect. Read a low EC50 as greater potency. The term IC50 denotes the point on the concentration scale where inhibition reaches its midpoint. On to `CCOC(=O)c1cc(=O)c(O)c(C(=O)O)o1`, for which the EC50 in test [1] was more than 50 µM. Besides, the IC50 in test [2] is 2.25 µM; in test [4], 2.25 µM; in test [5], 0.165 µM. Further, the DC50 in test [3] amounted to 1.2 µM.

The compound `COC(=O)c1oc(C(=O)O)cc(=O)c1O` yielded an EC50 in test [1] of more than 50 µM. In test [2], this compound registered an IC50 of more than 100 µM.

`O=C(O)C(=O)/C=C(\O)c1ccccc1`: the EC50 in test [1] is more than 50 µM. The DC50 in test [3] came out at 0.3 µM.

Consider `O=C(O)c1cc(=O)c(O)c(C(=O)O)o1`, for which, in test [1], the EC50 amounted to 50 µM. For the same compound, the IC50 in test [2] was more than 100 µM; in test [4], more than 100 µM; in test [5] it was 18 µM.

Turning to `O=C(O)c1oc2ccccc2c(=O)c1O`, the EC50 in test [1] was more than 50 µM. Besides, the figures for the IC50 in test [4] and in test [5] were 23 µM and 1.9 µM, respectively.

In test [1], `CC(C)(C)OC(=O)c1cc(=O)c(O)c(C(=O)O)o1` displayed an EC50 of more than 50 µM. Further, 36 µM corresponded to half-maximal inhibition in test [2] (IC50).

On to `CCOCc1cc(=O)c(O)c(C(=O)O)o1`, for which the EC50 in test [1] is more than 50 µM. Moreover, the IC50 in test [2] stood at 16.2 µM; in test [4], 16.2 µM; in test [5] it was 0.8 µM.

In turn, `CCNC(=O)c1cc(=O)c(O)c(C(=O)O)o1` registered an EC50 in test [1] of more than 50 µM. Also, the IC50 in test [2] amounted to 24 µM.

On to `O=C(O)c1occc(=O)c1O`, for which, in test [1], the EC50 was more than 50 µM. In test [2], 51 µM corresponded to half-maximal inhibition (IC50).

`CCOC(=O)c1cc(=O)c(O)co1`: the EC50 in test [1] is more than 50 µM. The compound further gave an IC50 in test [2] of more than 100 µM.

`O=C(O)c1oc(COCc2ccccc2)cc(=O)c1O` returned an EC50 in test [1] of more than 50 µM. Also, the IC50 in test [2] was more than 100 µM.

In turn, `CCN(CC)C(=O)c1cc(=O)c(O)c(C(=O)O)o1` gave an EC50 in test [1] of more than 50 µM. The same compound displayed an IC50 in test [2] of more than 100 µM.

Take `CCOC(=O)c1cc(=O)c(O)c(C(=O)OCC)o1`: in test [1], the EC50 is more than 50 µM. Moreover, the values for the IC50 in test [2], in test [4] and in test [5] were more than 100 µM, more than 100 µM and 4 µM, respectively.

Values taken from ChEMBL document CHEMBL1146656, “The monoethyl ester of meconic acid is an active site inhibitor of HCV NS5B RNA-dependent RNA polymerase” (Bioorg Med Chem Lett, 2004).
